Measured values taken from ChEMBL document CHEMBL1127799, “Derivatives of a novel cyclopeptolide. 1. Synthesis, antifungal activity, and structure-activity relationships” (1994).
Converted amounts (≈) assume the structure as drawn.

Experiments:
Type in all cases: functional
Candida albicans [1] = assay: Tested for minimum subinhibitory concentration against Candida albicans 88 (Candida albicans) at pH 6.5.
Summary of the method: (§1)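 Malt extract broth microdilution, initial pH 6.5, inoculum 1×10^3 CFU per 0.2 mL well. Compound diluted from 0.08% stock (5% DMSO/0.2% Tween 80) to final 0.05–100 μg/mL. Macroscopic reading after 48 h, 30 °C. MSIC = lowest concentration giving visible growth inhibition in at least two of three triplicates. Vehicle-only negative controls.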

Candida albicans [2] = assay: Tested for minimum subinhibitory concentration against Candida albicans 90 (Candida albicans) at pH 6.5.; summary of the method: as §1
Candida albicans [3] = assay: Tested for minimum subinhibitory concentration against Candida albicans 3 (Candida albicans) at pH 4.5.
Summary of the method: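 Malt extract broth microdilution at initial pH 4.5, 1×10^3 CFU/0.2 mL well, final compound 0.05–100 μg/mL diluted from DMSO/Tween 80 stocks. Incubation was 48 h at 30 °C with macroscopic reading. MSIC was the lowest concentration causing visible growth inhibition in at least two of three triplicates.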

Candida albicans [4] = assay: Tested for minimum subinhibitory concentration against Candida albicans 3 (Candida albicans) at pH 6.5.; summary of the method: as §1
Candida albicans [5] = assay: Tested for minimum inhibitory concentration against Candida albicans 124 (Candida albicans) at pH 4.5.
Summary of the method: (§2)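 Broth microdilution in malt extract broth, initial pH 4.5 or 6.5, with 1×10^3 CFU per 0.2 mL well of thawed stored cultures. Compound stocks were made in 5% DMSO/0.2% Tween 80 and diluted to final 0.05–100 μg/mL. Plates were incubated 48 h at 30 °C and read macroscopically. MIC was the lowest concentration with no detectable growth. Vehicle-only wells served as controls.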

Candida albicans [6] = assay: Tested for minimum inhibitory concentration against Candida albicans 26 (Candida albicans) at pH 4.5.; summary of the method: as §2
Candida albicans [7] = assay: Tested for minimum inhibitory concentration against Candida albicans 3 (Candida albicans) at pH 4.5.; summary of the method: as §2
Candida albicans [8] = assay: Tested for minimum inhibitory concentration against Candida albicans 88 (Candida albicans) at pH 4.5.; summary of the method: as §2
Candida albicans [9] = assay: Tested for minimum inhibitory concentration against Candida albicans 9 (Candida albicans) at pH 4.5.; summary of the method: as §2
Candida albicans [10] = assay: Tested for minimum inhibitory concentration against Candida albicans 90 (Candida albicans) at pH 6.5.
Summary of the method: (§3)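 Broth microdilution in malt extract broth, initial pH 6.5, 1×10^3 CFU per 0.2 mL well, from liquid-nitrogen-stored Sabouraud cultures. Compound from 0.08% stock in 5% DMSO/0.2% Tween 80, final 0.05–100 μg/mL. Visual reading after 48 h at 30 °C. MIC = lowest concentration with no detectable growth. Vehicle-only negative controls.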

[11] = test system: Meyerozyma guilliermondii; assay: Tested for minimum inhibitory concentration against Candida guilliermondii 80 (C.g) at pH of 6.5.; summary of the method: as §2
[12] = test system: Meyerozyma guilliermondii; assay: Tested for minimum inhibitory concentration against Candida guilliermondii 80 (C.g) at pH of 4.5.; summary of the method: as §2
Candida albicans [13] = assay: Tested for minimum subinhibitory concentration against Candida albicans 124 (Candida albicans) at pH 6.5.; summary of the method: as §1
Pichia kudriavzevii [14] = assay: Tested for minimum inhibitory concentration against Candida krusei 132 (C.k) at pH of 4.5.; summary of the method: as §2
Pichia kudriavzevii [15] = assay: Tested for minimum inhibitory concentration against Candida krusei 132 (C.k) at pH of 6.5.; summary of the method: as §2
Candida tropicalis [16] = assay: Tested for minimum inhibitory concentration against Candida tropicalis 43 (C.t) at pH 6.5.; summary of the method: as §3
Candida tropicalis [17] = assay: Tested for minimum inhibitory concentration against Candida tropicalis 43 (C.t) at pH of 4.5.; summary of the method: as §2
Candida tropicalis [18] = assay: Tested for minimum subinhibitory concentration against Candida tropicalis 43 (C.t) at pH 6.5.; summary of the method: as §1
Mus musculus [19] = organism: Mus musculus; assay: Tested for efficacy of compound in experimental vaginal candidosis (mouse) after oral treatment at dosage of 4 x150 mg kg e-1
Summary of the method: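 Vaginal candidiasis in hormonally conditioned female NMRI mice (18–20 g), 10 per group, inoculated intravaginally with 50 μL Sabouraud's glucose broth containing 3.5×10^4 CFU C. albicans no. 124. Dosed four times per gavage, 2 h before and 2, 18 and 24 h after infection. Vaginal swabs plated on Sabouraud's glucose agar with streptomycin (0.1 mg/mL), 48 h at 37 °C. Cure = failed reisolation.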

Mus musculus [20] = organism: Mus musculus; assay: Tested for efficacy of compound in experimental vaginal candidosis (mouse) after oral treatment at dosage of 4 x300 mg kg e-1
Summary of the method: (§4)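 Female NMRI mice (18–20 g; 10 per group) were hormonally conditioned and infected intravaginally with 3.5×10^4 CFU C. albicans no. 124 in 50 μL Sabouraud's glucose broth. Four doses were given by gavage or ip, at 2 h before and 2, 18 and 24 h after infection. One day after the last dose, vaginal swabs were plated on Sabouraud agar with streptomycin (0.1 mg/mL) for 48 h at 37 °C. Failed reisolation counted as cure.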

Mus musculus [21] = assay: Tested for efficacy of compound in experimental vaginal candidosis (mouse) after intraperitoneal treatment at dosage of 4 x100 mg kg e-1; summary of the method: as §4
Rattus norvegicus [22] = assay: Tested for efficacy of compound in experimental vaginal candidosis (rat) after intraperitoneal treatment at dosage of 2x 100 mg kg e-1
Summary of the method: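 Female Wistar rats (~150 g; 10 per group) were hormonally conditioned and infected intravaginally with 3.5×10^4 CFU C. albicans no. 124 in 50 μL broth. Intraperitoneal dosing was given twice, 2 h before and 18 h after infection. Swabs taken one day after the last dose were plated on streptomycin Sabouraud agar (48 h, 37 °C). Cure meant failed reisolation.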

Rattus norvegicus [23] = organism: Rattus norvegicus; assay: Tested for efficacy of compound in experimental vaginal candidosis (rat) after oral treatment at dosage of 2x 150 mg kg e-1
Summary of the method: (§5)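 Hormonally conditioned female Wistar rats (~150 g), 10 per group, given intravaginal C. albicans no. 124, 3.5×10^4 CFU in 50 μL Sabouraud's glucose broth. Oral dosing twice, 2 h before and 18 h after infection. Vaginal swabs plated on Sabouraud's glucose agar with streptomycin (0.1 mg/mL), 48 h at 37 °C. Cured when C. albicans not reisolated.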

Rattus norvegicus [24] = organism: Rattus norvegicus; assay: Tested for efficacy of compound in experimental vaginal candidosis (rat) after oral treatment at dosage of 2x 300 mg kg e-1; summary of the method: as §5
Rattus norvegicus [25] = organism: Rattus norvegicus; assay: Tested for efficacy of compound in experimental vaginal candidosis (rat) after tropical treatment at dosage of 9x 0.1% drug concentration
Summary of the method: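 Female Wistar rats (~150 g, hormonally conditioned, 10 per group) infected intravaginally with 3.5×10^4 CFU C. albicans no. 124 in 50 μL broth. Intravaginal gel, 0.2 mL, from 2 h post-inoculation, twice daily for 4 days (nine applications). Swabs plated one day after last treatment on Sabouraud's glucose agar with streptomycin, 48 h at 37 °C. Cure = no reisolation.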

Candida albicans [26] = assay: Tested for minimum inhibitory concentration against Candida albicans 4 (Candida albicans) at pH 6.5.; summary of the method: as §3
Mus musculus [27] = assay: Tested for efficacy of compound in experimental systemic candidosis (mouse) after intraperitoneal treatment at dosage of 8 *25 mg kg e-1
Summary of the method: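 Mice (female NMRI, 18–20 g; 10 per group) infected by tail-vein injection of 10⁶ CFU C. albicans no. 124. Compound was given intraperitoneally twice daily on 4 consecutive days, starting 2 h before inoculation. Efficacy was scored as survival rate up to day 9 after infection.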

Q: Which results are given for `CC[C@@H](C)[C@H]1C(=O)NCC(=O)N(C)[C@@H](C(C)C)C(=O)N[C@@H](Cc2ccc(OC)cc2)C(=O)O[C@H](C)C(=O)N2CCCC[C@H]2C(=O)N(C)[C@@H](C(C)C)C(=O)N[C@@H](C(C)C)C(=O)N(C)[C@@H](CC(=O)O)C(=O)N(C)[C@@H]([C@@H](C)CC)C(=O)N1C`?
A: MSIC (Candida albicans [1]): 3.12 µg/mL; MSIC (Candida albicans [2]): 3.12 µg/mL; MSIC (Candida albicans [3]): 0.78 µg/mL; MSIC (Candida albicans [4]): 6.25 µg/mL; MIC (Candida albicans [5]): 1.56 µg/mL (≈ 1.38 µM); MIC (Candida albicans [6]): 6.25 µg/mL (≈ 5.55 µM); MIC (Candida albicans [7]): 6.25 µg/mL (≈ 5.55 µM); MIC (Candida albicans [8]): 12.5 µg/mL (≈ 11.1 µM); MIC (Candida albicans [9]): 12.5 µg/mL (≈ 11.1 µM); MIC (Candida albicans [10]): 100 µg/mL (≈ 88.8 µM); MIC [11]: > 100 µg/mL; MIC [12]: 6.25 µg/mL (≈ 5.55 µM); MSIC (Candida albicans [13]): 3.12 µg/mL; MIC (Pichia kudriavzevii [14]): > 100 µg/mL; MIC (Pichia kudriavzevii [15]): > 100 µg/mL; MIC (Candida tropicalis [16]): 100 µg/mL (≈ 88.8 µM); MIC (Candida tropicalis [17]): 1.56 µg/mL (≈ 1.38 µM); MSIC (Candida tropicalis [18]): 6.25 µg/mL; Efficacy (Mus musculus [19]): 31%; Efficacy (Mus musculus [20]): 64%; Efficacy (Mus musculus [21]): 14%; Efficacy (Rattus norvegicus [22]): 76%; Efficacy (Rattus norvegicus [23]): 0%; Efficacy (Rattus norvegicus [24]): 56%; Efficacy (Rattus norvegicus [25]): 78%; MIC (Candida albicans [26]): 100 µg/mL (≈ 88.8 µM); Efficacy (Mus musculus [27]): 20%
